Measured values as given in ChEMBL document CHEMBL1139042, “1,3-Disubstituted-imidazo[1,5-a]pyrazines as insulin-like growth-factor-I receptor (IGF-IR) inhibitors” (Bioorg Med Chem Lett, 2007).

Legend:
[1] = Cmax in CD1 mouse at 50 mg/kg, po; format: ADME, organism-based; parameters: dose 50 mg/kg, route oral; conditions: in vivo
How it was run: (§1)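 Female CD-1 mice, 6–10 weeks old, received a single 1 mg/kg IV tail-vein dose or a single 50 mg/kg oral gavage dose. The oral vehicle varied by compound: 30:70 PEG-400:WFI with Labrafil, 50:50 PEG-400:WFI, or 50:50 PEG-400:5% citric acid. Three animals were sacrificed per timepoint and blood was taken into EDTA by cardiac puncture. Plasma (1500g, 10 min) was methanol-precipitated and analysed by HPLC-MS/MS against spiked mouse-plasma calibrants. Parameters came from non-compartmental analysis of median (n=3) concentrations.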

[2] = Half life in CD1 mouse at 1 mg/kg, iv; format: ADME, organism-based; parameters: dose 1 mg/kg, route intravenous; conditions: in vivo; how it was run: as §1
[3] = AUC (0 to infinity) in CD1 mouse at 50 mg/kg, po; format: ADME, organism-based; parameters: time infinity, dose 50 mg/kg, route oral; conditions: plasma; how it was run: as §1
[4] = Oral bioavailability in CD1 mouse at 50 mg/kg, po; format: ADME, organism-based; conditions: in vivo; how it was run: as §1
[5] = biological target: T1, Insulin-like growth factor 1 receptor (Homo sapiens, UniProt P08069); assay: Inhibition of human recombinant GST-IGF1R activity
T1 sequence (P08069 31-736 limits assumed): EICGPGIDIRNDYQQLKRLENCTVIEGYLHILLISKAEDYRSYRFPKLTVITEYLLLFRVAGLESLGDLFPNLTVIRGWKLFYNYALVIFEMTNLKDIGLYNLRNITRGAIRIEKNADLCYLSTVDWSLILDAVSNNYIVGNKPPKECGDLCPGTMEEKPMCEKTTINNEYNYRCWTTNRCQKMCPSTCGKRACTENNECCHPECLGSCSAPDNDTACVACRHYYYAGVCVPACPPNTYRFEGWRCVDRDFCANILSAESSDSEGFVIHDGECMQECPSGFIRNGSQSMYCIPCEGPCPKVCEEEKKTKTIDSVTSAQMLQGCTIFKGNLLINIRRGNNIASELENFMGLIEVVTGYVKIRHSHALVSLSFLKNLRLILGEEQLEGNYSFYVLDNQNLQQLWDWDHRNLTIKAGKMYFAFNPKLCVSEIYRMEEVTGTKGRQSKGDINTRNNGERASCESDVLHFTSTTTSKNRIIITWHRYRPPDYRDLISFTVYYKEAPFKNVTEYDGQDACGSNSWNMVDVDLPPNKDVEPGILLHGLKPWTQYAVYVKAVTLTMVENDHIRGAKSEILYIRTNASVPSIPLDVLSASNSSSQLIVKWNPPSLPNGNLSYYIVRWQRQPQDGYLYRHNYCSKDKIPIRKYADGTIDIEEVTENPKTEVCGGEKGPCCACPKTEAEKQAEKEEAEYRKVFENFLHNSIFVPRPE
T1 sequence (P08069 741-1367 limits assumed): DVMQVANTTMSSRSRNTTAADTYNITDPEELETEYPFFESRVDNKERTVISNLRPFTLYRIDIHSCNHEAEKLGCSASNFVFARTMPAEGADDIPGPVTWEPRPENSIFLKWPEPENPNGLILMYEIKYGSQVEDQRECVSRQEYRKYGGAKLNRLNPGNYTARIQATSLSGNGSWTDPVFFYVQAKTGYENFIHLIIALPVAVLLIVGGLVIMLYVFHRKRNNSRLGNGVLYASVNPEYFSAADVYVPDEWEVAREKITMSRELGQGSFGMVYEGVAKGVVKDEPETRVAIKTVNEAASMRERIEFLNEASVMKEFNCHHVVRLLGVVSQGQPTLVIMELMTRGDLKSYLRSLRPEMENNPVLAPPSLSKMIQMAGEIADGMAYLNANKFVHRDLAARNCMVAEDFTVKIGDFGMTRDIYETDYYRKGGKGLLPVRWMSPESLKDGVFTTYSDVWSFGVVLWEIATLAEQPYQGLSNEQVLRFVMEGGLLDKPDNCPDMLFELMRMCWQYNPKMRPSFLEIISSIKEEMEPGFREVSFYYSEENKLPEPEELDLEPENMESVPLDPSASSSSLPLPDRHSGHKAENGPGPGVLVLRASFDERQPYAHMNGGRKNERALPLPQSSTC

[6] = biological target: T1, Insulin-like growth factor 1 receptor; assay: Inhibition of IGF1-stimulated phosphorylation of human recombinant IGF1R expressed in NIH3T3 cells; format: cell-based
[7] = biological target: RAF proto-oncogene serine/threonine-protein kinase (Homo sapiens) (UniProt P04049); assay: Inhibition of c-Raf at 10 uM
How it was run: (§2)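 Radiometric kinase profiling was run as an outsourced panel on recombinant purified enzymes.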

[8] = biological target: Ribosomal protein S6 kinase beta-1 (Homo sapiens) (UniProt P23443); assay: Inhibition of p70S6K at 10 uM; how it was run: as §2
Ribosomal protein S6 kinase beta-1 (Homo sapiens), sequence (P23443 whole entry, looked up): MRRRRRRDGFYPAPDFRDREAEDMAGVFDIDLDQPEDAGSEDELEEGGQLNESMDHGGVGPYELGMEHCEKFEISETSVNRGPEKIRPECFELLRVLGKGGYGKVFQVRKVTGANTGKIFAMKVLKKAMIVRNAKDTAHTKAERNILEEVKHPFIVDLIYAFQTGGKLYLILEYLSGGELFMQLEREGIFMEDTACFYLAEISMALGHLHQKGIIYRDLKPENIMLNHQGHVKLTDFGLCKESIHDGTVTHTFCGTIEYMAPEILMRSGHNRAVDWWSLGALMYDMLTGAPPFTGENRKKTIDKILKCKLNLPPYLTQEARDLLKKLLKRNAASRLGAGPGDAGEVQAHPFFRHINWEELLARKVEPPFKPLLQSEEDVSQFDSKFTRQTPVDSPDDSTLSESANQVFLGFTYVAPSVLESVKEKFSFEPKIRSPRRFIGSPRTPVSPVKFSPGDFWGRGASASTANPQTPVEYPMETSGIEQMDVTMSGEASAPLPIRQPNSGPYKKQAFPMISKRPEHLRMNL

[9] = biological target: 3-phosphoinositide-dependent protein kinase 1 (PDPK1) (Homo sapiens) (UniProt O15530); assay: Inhibition of PDK1 at 10 uM
[10] = biological target: Tyrosine-protein kinase ABL1 (Homo sapiens) (UniProt P00519); assay: Inhibition of Abl at 10 uM; how it was run: as §2
Tyrosine-protein kinase ABL1 (Homo sapiens), sequence (P00519 whole entry): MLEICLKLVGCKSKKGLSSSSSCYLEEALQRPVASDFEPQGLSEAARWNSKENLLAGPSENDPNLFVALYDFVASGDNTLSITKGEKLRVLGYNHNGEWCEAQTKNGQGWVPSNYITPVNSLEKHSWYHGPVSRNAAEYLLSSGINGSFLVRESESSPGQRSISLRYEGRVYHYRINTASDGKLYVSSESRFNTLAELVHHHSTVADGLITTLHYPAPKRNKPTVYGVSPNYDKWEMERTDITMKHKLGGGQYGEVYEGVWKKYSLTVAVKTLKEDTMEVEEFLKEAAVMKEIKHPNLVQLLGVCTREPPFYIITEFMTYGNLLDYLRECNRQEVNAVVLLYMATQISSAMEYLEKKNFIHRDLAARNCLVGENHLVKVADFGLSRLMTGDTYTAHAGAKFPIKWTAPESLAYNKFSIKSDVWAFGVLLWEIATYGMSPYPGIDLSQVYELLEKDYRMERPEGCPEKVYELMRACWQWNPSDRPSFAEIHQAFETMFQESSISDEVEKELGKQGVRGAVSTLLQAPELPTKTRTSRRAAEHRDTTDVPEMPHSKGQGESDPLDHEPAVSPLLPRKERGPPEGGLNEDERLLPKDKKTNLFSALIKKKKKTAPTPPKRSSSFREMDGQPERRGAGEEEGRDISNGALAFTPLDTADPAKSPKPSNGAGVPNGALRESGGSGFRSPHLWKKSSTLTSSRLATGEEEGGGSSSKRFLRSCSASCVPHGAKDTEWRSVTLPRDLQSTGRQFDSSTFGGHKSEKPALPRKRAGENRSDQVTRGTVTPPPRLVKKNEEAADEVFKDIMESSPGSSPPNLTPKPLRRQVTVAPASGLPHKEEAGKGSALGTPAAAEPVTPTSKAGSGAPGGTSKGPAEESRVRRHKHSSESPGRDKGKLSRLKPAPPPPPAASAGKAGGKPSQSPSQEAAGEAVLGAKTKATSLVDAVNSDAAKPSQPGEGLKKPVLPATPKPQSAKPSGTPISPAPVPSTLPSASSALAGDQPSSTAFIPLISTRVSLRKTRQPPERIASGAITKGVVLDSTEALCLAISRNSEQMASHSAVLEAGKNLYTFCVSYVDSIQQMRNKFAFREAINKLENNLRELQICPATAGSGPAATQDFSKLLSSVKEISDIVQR

[11] = biological target: Tyrosine-protein kinase Fes/Fps (Homo sapiens) (UniProt P07332); assay: Inhibition of Fes at 10 uM; how it was run: as §2
[12] = biological target: Mitogen-activated protein kinase 1 (ERK2) (Homo sapiens) (UniProt P28482); assay: Inhibition of MAPK2 at 10 uM
Mitogen-activated protein kinase 1 (ERK2) (Homo sapiens), sequence (P28482 whole entry, looked up): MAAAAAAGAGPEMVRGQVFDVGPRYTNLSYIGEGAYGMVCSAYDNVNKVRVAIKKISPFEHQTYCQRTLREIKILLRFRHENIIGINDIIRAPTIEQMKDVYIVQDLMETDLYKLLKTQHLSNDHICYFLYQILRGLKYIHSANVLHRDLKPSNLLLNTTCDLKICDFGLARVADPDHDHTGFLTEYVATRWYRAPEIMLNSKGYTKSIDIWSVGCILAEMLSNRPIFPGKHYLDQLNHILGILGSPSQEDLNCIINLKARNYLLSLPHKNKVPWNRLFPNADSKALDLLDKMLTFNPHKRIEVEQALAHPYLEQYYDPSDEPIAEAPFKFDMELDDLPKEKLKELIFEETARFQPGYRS

[13] = biological target: T2, Inhibitor of nuclear factor kappa-B kinase subunit beta (Homo sapiens) (UniProt O14920); assay: Inhibition of IKK-beta at 10 uM; how it was run: as §2
T2 sequence (whole entry): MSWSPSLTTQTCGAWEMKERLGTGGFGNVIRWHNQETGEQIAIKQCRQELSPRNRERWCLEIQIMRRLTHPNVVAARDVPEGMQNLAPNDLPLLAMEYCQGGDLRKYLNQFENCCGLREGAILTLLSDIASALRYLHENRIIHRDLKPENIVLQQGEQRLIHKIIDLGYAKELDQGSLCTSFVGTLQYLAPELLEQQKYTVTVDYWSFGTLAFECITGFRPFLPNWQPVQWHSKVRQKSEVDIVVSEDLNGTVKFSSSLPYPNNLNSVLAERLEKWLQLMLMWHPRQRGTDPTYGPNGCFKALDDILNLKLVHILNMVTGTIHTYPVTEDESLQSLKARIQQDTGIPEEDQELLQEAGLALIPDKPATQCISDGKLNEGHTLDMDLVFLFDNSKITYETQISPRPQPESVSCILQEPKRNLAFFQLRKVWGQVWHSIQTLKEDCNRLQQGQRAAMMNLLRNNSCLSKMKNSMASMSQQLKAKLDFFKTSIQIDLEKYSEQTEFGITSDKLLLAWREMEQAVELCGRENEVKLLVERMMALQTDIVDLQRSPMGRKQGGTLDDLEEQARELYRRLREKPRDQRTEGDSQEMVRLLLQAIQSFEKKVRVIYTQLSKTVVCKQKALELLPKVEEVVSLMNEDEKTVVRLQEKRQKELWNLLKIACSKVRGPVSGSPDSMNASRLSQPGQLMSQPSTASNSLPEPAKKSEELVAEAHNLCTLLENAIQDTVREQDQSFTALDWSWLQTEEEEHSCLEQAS

Homo sapiens [14] = organism: Homo sapiens; assay: Inhibition of PKBalpha at 10 uM; how it was run: as §2
Homo sapiens [15] = organism: Homo sapiens; assay: Inhibition of Cdk2/Cyclin E at 10 uM; how it was run: as §2
[16] = biological target: Platelet-derived growth factor receptor beta (Homo sapiens) (UniProt P09619); assay: Inhibition of PDGFRbeta at 10 uM; how it was run: as §2
Platelet-derived growth factor receptor beta (Homo sapiens), sequence (P09619 whole entry): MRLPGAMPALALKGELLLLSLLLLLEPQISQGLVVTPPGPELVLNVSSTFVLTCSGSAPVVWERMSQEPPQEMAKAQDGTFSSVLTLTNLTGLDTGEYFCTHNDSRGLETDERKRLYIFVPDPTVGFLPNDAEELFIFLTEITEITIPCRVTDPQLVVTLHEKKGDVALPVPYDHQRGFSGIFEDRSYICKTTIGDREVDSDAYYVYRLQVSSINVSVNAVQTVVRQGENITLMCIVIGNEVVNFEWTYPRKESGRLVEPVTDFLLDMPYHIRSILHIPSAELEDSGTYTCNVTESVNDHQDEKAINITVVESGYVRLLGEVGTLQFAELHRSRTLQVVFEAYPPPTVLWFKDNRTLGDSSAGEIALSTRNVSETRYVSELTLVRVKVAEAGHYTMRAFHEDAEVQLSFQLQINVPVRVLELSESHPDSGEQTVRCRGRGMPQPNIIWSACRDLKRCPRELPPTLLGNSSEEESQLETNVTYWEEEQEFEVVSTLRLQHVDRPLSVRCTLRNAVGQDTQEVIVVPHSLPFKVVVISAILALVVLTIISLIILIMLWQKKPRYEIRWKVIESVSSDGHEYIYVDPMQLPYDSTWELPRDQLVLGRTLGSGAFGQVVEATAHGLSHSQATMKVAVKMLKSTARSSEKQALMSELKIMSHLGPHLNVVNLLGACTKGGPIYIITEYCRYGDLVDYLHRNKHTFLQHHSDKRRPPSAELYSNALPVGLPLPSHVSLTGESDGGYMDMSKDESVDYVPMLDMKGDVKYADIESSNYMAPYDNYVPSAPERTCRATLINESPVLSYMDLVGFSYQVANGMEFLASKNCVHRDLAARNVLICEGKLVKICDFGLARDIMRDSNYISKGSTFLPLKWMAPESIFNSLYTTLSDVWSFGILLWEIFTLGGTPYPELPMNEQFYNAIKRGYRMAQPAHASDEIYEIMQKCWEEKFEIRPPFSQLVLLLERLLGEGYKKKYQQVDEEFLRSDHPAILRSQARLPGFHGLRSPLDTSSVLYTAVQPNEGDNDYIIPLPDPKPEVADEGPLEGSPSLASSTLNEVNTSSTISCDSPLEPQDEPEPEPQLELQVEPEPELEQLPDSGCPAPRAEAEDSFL

[17] = biological target: Serine/threonine-protein kinase Chk2 (Homo sapiens) (UniProt O96017); assay: Inhibition of Chk2 at 10 uM; how it was run: as §2
[18] = biological target: Casein kinase II subunit alpha (Homo sapiens) (UniProt P68400); assay: Inhibition of CK2 at 10 uM; how it was run: as §2
Casein kinase II subunit alpha (Homo sapiens), sequence (P68400 whole entry, looked up): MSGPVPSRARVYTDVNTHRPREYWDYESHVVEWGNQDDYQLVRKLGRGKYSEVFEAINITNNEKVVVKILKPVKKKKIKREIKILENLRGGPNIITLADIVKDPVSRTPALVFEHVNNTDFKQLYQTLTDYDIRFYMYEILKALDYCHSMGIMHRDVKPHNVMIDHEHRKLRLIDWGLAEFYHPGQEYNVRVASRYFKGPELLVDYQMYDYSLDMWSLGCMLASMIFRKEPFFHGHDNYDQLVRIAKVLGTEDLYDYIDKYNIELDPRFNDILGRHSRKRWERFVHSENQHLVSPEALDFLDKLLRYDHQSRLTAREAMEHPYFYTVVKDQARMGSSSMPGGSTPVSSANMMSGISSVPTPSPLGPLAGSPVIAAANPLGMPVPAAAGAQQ

Homo sapiens [19] = organism: Homo sapiens; assay: Inhibition of Cdk2/Cyclin A at 10 uM; how it was run: as §2
[20] = biological target: Protein kinase C alpha type (Homo sapiens) (UniProt P17252); assay: Inhibition of PKCalpha at 10 uM; how it was run: as §2
Homo sapiens [21] = organism: Homo sapiens; assay: Inhibition of PKA at 10 uM; how it was run: as §2

`Nc1nccn2c1c(-c1cccc(OCc3ccccc3)c1)nc2[C@H]1CC[C@H](C(N)=O)CC1` showed a Cmax [1] of 2220 nM, a half-life [2] of 37.8 min and an AUC(0-inf) [3] of 1320 ng·h/mL. It also gave a bioavailability [4] of 34%.
In the case of `Nc1nccn2c(C3CCC3)nc(-c3cccc(OCc4ccccc4)c3)c12`, the Cmax [1] is reported as 860 nM, the IC50 [5] is reported as 606 nM and the half-life [2] is reported as 78 min. It also gave an IC50 [6] of 1160 nM, an AUC(0-inf) [3] of 1760 ng·h/mL and a bioavailability [4] of 47%.
Work on `NC[C@H]1C[C@@H](c2nc(-c3cccc(OCc4ccccc4)c3)c3c(N)nccn32)C1` yielded an IC50 [5] of 60 nM and an IC50 [6] of 690 nM.
`NC[C@H]1CC[C@H](c2nc(-c3cccc(OCc4ccccc4)c3)c3c(N)nccn32)CC1` gave an inhibition [7] of under 50%, an inhibition [8] of under 50% and an inhibition [9] of under 50%. The inhibition [10] was under 50%, the inhibition [11] was under 50% and the inhibition [12] was under 50%. It also gave a Cmax [1] of 2850 nM, an inhibition [13] of under 50% and an IC50 [5] of 119 nM. For the same molecule, the half-life [2] was 137 min, the inhibition (Homo sapiens [14]) was under 50% and the inhibition (Homo sapiens [15]) was under 50%. The inhibition [16] was under 50%, the inhibition [17] was under 50% and the IC50 [6] was 534 nM. The AUC(0-inf) [3] was 3930 ng·h/mL, the inhibition [18] was under 50% and the inhibition (Homo sapiens [19]) was under 50%. The bioavailability [4] was 47%, the inhibition [20] was under 50% and the inhibition (Homo sapiens [21]) was under 50%.
With `COc1ccc(-c2nc(C3CCC3)n3ccnc(N)c23)cc1OCc1ccccc1` the IC50 [5] was 1350 nM.
In the case of `Nc1nccn2c(C3CCC3)nc(-c3ccc(Oc4ccccc4)cc3)c12`, the IC50 [5] is reported as over 10000 nM.
For `NC[C@H]1CC[C@@H](c2nc(-c3cccc(OCc4ccccc4)c3)c3c(N)nccn32)CC1`, the IC50 [5] was 228 nM and the IC50 [6] was 560 nM.
`Nc1nccn2c1c(-c1cccc(OCc3ccccc3)c1)nc2[C@H]1CC[C@H](CN2CCC2)CC1` showed an IC50 [5] of 81 nM and an IC50 [6] of 398 nM.
